Activity calls are given as the source filed them. The rule behind the calls is not given here.

The record followed here is ChEMBL document CHEMBL3414528, “Novel naftopidil-related derivatives and their biological effects as alpha1-adrenoceptors antagonists and antiproliferative agents” (Eur J Med Chem, 2015).

For assay [1], the system named is PC-3. The assay is described as follows: Induction of apoptosis in human PC3 cells assessed as late apoptotic cells at 10 uM after 24 hrs by annexin V/propidium iodide staining-based flow cytometry (reference value: 2.1%). Format: functional. The method, boiled down: (§1)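 Phosphatidylserine exposure in PC-3 cells after 24 h at 0, 5, 10, 20 or 30 μM, by Alexa Fluor 488 annexin V/PI double staining and flow cytometry; early apoptotic = AV+/PI−, late apoptotic or dead = AV+/PI+.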
In general terms: A flow cytometer gives signals particle by particle.

The test system of assay [2] is PC-3. The assay is described as follows: Induction of apoptosis in human PC3 cells assessed as total apoptotic cells at 30 uM after 24 hrs by annexin V/propidium iodide staining-based flow cytometry. Format: functional. The method, boiled down:
as §1

A short description of assay [3]: Cell cycle arrest in human PC3 cells assessed as accumulation at S phase at 10 uM after 24 hrs by propidium iodide staining-based flow cytometry (reference value: 27.26%). Format: functional. Particulars: PC-3. The method, boiled down: (§2)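 PC-3 cells given compound at 5, 10, 15, 20 or 30 μM, or 0.1% DMSO vehicle, for 24 h; stained with propidium iodide and analysed by flow cytometry for G0/G1, S and G2/M fractions.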

Assay [4] in a line: Induction of apoptosis in human PC3 cells assessed as upregulation of Bcl2 expression after 24 hrs by Western blotting analysis. Format: functional, cell-based. To be noted: PC-3, in the assay text read “upregulation of Bax/Bcl2 ratio” for “upregulation of Bcl2 expression”. The method, boiled down: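 PC-3 cells exposed for 24 h to 0, 1, 5, 10, 20 or 30 μM; Bax, Bcl-2 and activated caspase-3 measured by Western blot, reported as Bax/Bcl-2 value.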
On the technique in general: In western blotting, separated proteins are transferred to a membrane and probed.

A short description of assay [5]: Cell cycle arrest in human PC3 cells assessed as accumulation at G0/G1 phase at 5 uM after 24 hrs by propidium iodide staining-based flow cytometry (reference value: 39.20%). Format: functional. To be noted: PC-3. The method, boiled down: as §2
Assay [6] relates to PC-3. The assay is described as follows: Induction of apoptosis in human PC3 cells assessed as early apoptotic cells at 30 uM after 24 hrs by annexin V/propidium iodide staining-based flow cytometry (reference value: 5.7%). Format: functional. The method, boiled down:
as §1

For assay [7], the species on record is Rattus norvegicus. The assay is described as follows: Selectivity ratio for Sprague-Dawley rat thoracic aorta adrenergic alpha-1D receptor to Sprague-Dawley rat prostatic vas deferens adrenergic alpha-1A receptor.
Assay [8] deals with T1, Alpha-1D adrenergic receptor (Rattus norvegicus, UniProt P23944).
T1 sequence (P23944 whole entry): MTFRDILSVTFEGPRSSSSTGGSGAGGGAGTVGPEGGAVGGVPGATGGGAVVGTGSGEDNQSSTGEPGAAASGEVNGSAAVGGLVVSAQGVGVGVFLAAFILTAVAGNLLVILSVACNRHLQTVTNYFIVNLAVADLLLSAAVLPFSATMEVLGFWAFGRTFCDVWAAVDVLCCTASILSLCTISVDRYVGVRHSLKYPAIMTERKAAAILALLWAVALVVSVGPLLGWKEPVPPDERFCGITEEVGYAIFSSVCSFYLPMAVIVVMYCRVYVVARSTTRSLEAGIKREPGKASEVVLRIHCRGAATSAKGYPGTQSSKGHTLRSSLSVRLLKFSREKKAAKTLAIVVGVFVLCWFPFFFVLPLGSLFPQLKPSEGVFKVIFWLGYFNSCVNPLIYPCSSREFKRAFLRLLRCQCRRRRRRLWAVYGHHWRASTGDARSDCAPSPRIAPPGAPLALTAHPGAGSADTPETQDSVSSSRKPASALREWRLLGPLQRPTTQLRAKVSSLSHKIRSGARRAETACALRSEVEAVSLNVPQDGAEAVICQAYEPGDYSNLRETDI
The assay is described as follows: Antagonist activity at Sprague-Dawley rat thoracic aorta adrenergic alpha-1D receptor after 20 mins. To be noted: read-out: pA2 (converted). The method, boiled down:
(§3)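 Isolated rat tissues (prostatic vas deferens, spleen, thoracic aorta) contracted with cumulative norepinephrine; concentration-response curves recorded in presence of increasing antagonist concentrations, antagonism read as rightward curve shift. Mean ± SEM of five to eight separate experiments.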

The nature of assay [9]: Cell cycle arrest in human PC3 cells assessed as accumulation at G2/M phase at 10 uM after 24 hrs by propidium iodide staining-based flow cytometry (reference value: 33.04%). To be noted: PC-3. Format: functional. The method, boiled down:
as §2

Assay [10] in a line: Cell cycle arrest in human PC3 cells assessed as accumulation at G0/G1 phase at 15 uM after 24 hrs by propidium iodide staining-based flow cytometry (reference value: 39.20%). Format: functional. To be noted: PC-3. The method, boiled down: as §2
A short description of assay [11]: Cell cycle arrest in human PC3 cells assessed as accumulation at S phase at 20 uM after 24 hrs by propidium iodide staining-based flow cytometry (reference value: 27.26%). Format: functional. Particulars: PC-3. The method, boiled down: as §2
Assay [12] relates to PC-3. Put plainly: Inhibition of norepinephrine-induced cell proliferation in human PC3 cells at 1.5 to 100 uM by WST-8 assay. Format: functional, cell-based. The method, boiled down: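 PC-3 cells treated with compound at 100, 75, 50, 25, 12.5, 6.25, 3.0 and 1.5 μM alone or together with norepinephrine (20 or 50 μM); viability by WST-8. Mean ± SEM, two-way ANOVA with post-hoc tests.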
(Tetrazolium dyes change colour on reduction, which living cells bring about.)

Assay [13] has as its target T2, Alpha-1A adrenergic receptor (Rattus norvegicus, UniProt P43140).
T2 sequence (P43140 whole entry): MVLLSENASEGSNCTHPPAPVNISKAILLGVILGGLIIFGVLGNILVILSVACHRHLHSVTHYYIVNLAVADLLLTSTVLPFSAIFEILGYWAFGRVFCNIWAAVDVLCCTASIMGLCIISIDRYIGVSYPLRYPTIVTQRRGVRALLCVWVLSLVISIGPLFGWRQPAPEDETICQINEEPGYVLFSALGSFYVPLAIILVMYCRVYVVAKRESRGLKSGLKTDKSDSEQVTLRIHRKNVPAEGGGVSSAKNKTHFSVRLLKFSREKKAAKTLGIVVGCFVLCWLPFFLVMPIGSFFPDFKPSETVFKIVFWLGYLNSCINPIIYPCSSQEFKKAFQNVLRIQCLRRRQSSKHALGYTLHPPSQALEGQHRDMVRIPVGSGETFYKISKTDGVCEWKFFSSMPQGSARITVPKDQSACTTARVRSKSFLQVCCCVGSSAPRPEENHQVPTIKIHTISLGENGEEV
Put plainly: Antagonist activity at Sprague-Dawley rat prostatic vas deferens adrenergic alpha-1A receptor after 20 mins. To be noted: read-out: pA2 (converted). The method, boiled down: as §3

Assay [14] can be described thus: Cell cycle arrest in human PC3 cells assessed as accumulation at G2/M phase at 30 uM after 24 hrs by propidium iodide staining-based flow cytometry (reference value: 33.04%). Format: functional. Particulars: PC-3. The method, boiled down:
as §2

In assay [15] the test system is DU-145. Put plainly: Cytotoxicity against human DU145 cells after 48 hrs by WST-8 assay. To be noted: DU-145, 48 h. Format: functional, cell-based.
Assay [16] is filed under the species Rattus norvegicus. Put plainly: Selectivity ratio for Sprague-Dawley rat thoracic aorta adrenergic alpha-1D receptor to Sprague-Dawley rat spleen adrenergic alpha-1B receptor. Format: tissue-based.
Assay [17] relates to PC-3. Put plainly: Induction of apoptosis in human PC3 cells assessed as late apoptotic cells at 5 uM after 24 hrs by annexin V/propidium iodide staining-based flow cytometry (reference value: 2.1%). Format: functional. The method, boiled down:
as §1

Assay [18] deals with PC-3. Put plainly: Induction of apoptosis in human PC3 cells assessed as early apoptotic cells at 10 uM after 24 hrs by annexin V/propidium iodide staining-based flow cytometry (reference value: 5.7%). Format: functional. The method, boiled down:
as §1

A word on the IC50: it is the concentration that gives 50% inhibition. A higher IC50 goes with a need for much substance. Take `COc1ccccc1N1CCN(CCCNC(=O)c2cc3ccccc3n2Cc2ccccc2)CC1`: the Activity in [1] is 9.2%; in assay [2], 83%; in assay [3], 15.2%; in assay [4], “Dose-dependent effect”; in assay [5], 42.8%; in [6], 50.4%. Besides, the Activity in assay [9] turned out to be 26.5%; in assay [10], 70.6%; in assay [11], 22.2%; in [14], 41.7%; in assay [17], 3.5%; in [18], 41.9%. The results for the Ratio in assay [7] and in [16] were 2.6 and 47.9, respectively. Besides, the values for the Kb in [8] and in assay [13] were 2.75 nM and 7.41 nM, respectively. For the same compound, the inhibition result in assay [12] is “Active”. This compound returned an IC50 in assay [15] of 33300 nM.
